Experimental data from ChEMBL document CHEMBL3580553, “Potent and Nontoxic Chemosensitizer of P-Glycoprotein-Mediated Multidrug Resistance in Cancer: Synthesis and Evaluation of Methylated Epigallocatechin, Gallocatechin, and Dihydromyricetin Derivatives” (J Med Chem, 2015).
pIC50: −log10 of the molar value. Activity calls are given as the source filed them. No cut-off for these calls is given here.

Experiments:
[1] = Cytotoxicity against human LCC-6 cells after 3 days by MTS assay; assay type: functional, cell-based; conditions: LCC-6, 72 h
[2] = Cytotoxicity against human MDA435/LCC6MDR cells after 3 days by MTS assay; assay type: functional, cell-based; conditions: 72 h
L929 = assay: Cytotoxicity against mouse L929 cells after 3 days by MTS assay; assay type: cell-based; conditions: L929, 72 h
[3] = biological target: T1, ATP-dependent translocase ABCB1 (Homo sapiens, UniProt P08183); assay: Modulation of P-gp (unknown origin) transfected in human MDA435/LCC6MDR cells assessed as reversible of paclitaxel resistance measured as IC50 for paclitaxel at 1 uM after 5 days by CellTiter 96 Aqueous assay relative to PTX alone treated cell; assay type: cell-based; conditions: 120 h
T1 sequence (P08183 whole entry): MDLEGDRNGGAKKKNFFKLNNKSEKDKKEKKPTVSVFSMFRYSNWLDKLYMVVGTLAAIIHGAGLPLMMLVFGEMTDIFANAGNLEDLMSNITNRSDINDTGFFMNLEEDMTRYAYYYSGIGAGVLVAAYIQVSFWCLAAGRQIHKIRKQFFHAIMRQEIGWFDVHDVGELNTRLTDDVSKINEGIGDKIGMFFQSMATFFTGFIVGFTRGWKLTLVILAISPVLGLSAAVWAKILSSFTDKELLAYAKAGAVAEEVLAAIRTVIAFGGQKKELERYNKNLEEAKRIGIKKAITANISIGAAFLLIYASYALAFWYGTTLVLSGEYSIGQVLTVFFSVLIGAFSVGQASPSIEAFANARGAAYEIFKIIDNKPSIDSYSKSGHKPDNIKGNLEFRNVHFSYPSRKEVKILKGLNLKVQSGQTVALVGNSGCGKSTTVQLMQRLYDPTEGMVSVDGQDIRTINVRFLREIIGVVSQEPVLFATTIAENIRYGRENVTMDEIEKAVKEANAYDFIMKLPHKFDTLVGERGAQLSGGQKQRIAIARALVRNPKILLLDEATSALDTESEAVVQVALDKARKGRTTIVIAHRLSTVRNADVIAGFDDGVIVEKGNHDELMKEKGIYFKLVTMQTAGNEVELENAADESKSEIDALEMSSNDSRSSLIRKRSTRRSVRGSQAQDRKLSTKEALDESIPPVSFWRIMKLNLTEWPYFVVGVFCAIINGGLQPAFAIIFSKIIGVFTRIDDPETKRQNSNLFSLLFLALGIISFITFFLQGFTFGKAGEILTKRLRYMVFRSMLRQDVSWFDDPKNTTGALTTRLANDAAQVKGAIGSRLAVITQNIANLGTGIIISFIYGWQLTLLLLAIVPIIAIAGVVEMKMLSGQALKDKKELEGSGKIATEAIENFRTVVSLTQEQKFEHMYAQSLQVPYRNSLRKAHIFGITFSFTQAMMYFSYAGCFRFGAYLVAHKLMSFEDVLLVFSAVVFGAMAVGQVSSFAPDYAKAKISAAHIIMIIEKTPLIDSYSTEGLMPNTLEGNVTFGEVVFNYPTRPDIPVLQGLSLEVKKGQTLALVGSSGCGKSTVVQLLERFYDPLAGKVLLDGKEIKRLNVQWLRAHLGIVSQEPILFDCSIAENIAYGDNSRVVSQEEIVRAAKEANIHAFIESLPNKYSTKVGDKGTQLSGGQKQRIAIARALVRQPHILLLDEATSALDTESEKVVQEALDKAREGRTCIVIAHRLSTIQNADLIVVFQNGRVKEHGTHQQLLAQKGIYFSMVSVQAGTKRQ

[4] = Selectivity index, ratio of IC50 for mouse […] cells to EC50 for modulation of P-gp (unknown origin) transfected in human MDA435/LCC6MDR cells assessed as reversing paclitaxel resistance; set-up: species or system L929
[5] = biological target: Multidrug resistance-associated protein 1 (Homo sapiens, UniProt P33527); assay: Modulation of MRP1 (unknown origin) transfected in human 2008/MRP1 cells assessed as potentiation of doxorubicin-induced cytotoxicity measured as doxorubicin IC50 at 1 uM after 5 days by MTS assay relative to doxorubicin alone treated cell; assay type: cell-based; conditions: 2008/mrp1, 120 h
Sequence of Multidrug resistance-associated protein 1 (P33527 whole entry): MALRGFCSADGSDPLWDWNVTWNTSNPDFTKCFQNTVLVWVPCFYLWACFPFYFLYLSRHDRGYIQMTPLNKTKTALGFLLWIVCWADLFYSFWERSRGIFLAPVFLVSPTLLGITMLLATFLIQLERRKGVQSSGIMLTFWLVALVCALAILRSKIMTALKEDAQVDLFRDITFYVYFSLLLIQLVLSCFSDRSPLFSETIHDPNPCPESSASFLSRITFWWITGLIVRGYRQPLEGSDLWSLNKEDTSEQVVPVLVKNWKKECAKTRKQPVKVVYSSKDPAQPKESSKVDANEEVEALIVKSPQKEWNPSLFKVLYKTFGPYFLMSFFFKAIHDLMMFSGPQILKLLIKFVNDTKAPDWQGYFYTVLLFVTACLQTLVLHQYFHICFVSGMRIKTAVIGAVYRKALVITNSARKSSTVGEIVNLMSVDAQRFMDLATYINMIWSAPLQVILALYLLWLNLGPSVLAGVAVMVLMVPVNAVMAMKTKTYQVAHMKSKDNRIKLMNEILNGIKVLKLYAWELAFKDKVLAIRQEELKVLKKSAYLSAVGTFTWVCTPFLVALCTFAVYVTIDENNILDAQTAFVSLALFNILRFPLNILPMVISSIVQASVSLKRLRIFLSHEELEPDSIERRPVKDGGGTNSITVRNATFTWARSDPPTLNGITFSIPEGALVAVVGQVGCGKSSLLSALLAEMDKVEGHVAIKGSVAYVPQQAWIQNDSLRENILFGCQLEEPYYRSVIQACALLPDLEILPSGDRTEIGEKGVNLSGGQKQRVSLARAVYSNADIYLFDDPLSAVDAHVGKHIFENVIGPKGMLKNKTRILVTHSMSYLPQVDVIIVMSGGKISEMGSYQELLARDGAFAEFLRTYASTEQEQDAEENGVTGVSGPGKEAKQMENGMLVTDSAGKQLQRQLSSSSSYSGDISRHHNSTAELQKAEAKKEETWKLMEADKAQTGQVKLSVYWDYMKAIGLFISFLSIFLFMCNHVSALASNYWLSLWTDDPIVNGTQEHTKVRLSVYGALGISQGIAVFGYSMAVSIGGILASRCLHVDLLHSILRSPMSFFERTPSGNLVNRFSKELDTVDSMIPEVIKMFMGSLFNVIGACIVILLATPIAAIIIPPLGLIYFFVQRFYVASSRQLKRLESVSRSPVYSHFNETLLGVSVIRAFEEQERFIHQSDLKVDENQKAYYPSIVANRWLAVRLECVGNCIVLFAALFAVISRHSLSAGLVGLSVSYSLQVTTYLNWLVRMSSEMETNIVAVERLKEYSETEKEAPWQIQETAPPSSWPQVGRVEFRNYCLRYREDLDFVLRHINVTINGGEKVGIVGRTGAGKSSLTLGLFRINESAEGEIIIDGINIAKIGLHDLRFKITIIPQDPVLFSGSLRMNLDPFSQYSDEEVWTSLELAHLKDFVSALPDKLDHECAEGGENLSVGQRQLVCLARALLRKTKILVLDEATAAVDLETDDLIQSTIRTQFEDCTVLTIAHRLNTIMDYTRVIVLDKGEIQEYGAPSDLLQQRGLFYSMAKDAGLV
Method in brief: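 After 5 days at 37 °C, viability was read by MTS. Doxorubicin IC50 came from nonlinear regression, and RF = IC50 without/with modulator. Parental 2008/P cells served as reference. N = 2−4, triplicates, mean ± SEM.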

[6] = biological target: T2, Broad substrate specificity ATP-binding cassette transporter ABCG2 (Homo sapiens, UniProt Q9UNQ0); assay: Modulation of BCRP (unknown origin) transfected in human HEK293/R2 cells assessed as potentiation of topotecan-induced cytotoxicity measured as topotecan IC50 at 1 uM after 5 days by MTS assay relative to topotecan alone treated cell; assay type: cell-based; conditions: hek293/r2, 120 h
T2 sequence (Q9UNQ0 whole entry): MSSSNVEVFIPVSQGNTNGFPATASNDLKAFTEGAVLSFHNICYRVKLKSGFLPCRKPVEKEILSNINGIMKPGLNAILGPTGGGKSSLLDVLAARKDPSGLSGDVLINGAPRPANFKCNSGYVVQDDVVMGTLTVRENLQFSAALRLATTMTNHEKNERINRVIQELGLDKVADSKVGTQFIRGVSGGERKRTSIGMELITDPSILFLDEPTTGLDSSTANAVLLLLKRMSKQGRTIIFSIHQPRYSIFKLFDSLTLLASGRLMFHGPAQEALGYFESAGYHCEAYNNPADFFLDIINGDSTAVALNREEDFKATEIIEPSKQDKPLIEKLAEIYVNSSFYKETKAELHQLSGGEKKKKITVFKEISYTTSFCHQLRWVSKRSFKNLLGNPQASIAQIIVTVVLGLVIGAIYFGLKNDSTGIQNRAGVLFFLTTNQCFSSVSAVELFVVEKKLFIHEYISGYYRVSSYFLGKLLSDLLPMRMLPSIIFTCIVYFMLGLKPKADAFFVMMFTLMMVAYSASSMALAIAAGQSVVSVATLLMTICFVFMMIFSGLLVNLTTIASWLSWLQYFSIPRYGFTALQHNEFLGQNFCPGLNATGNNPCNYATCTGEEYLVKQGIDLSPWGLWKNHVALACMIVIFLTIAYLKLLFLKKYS
Method in brief: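 Incubated 5 days at 37 °C; viability by MTS. Topotecan IC50 came from nonlinear regression, and RF = IC50 without/with modulator. Empty-vector HEK293/pcDNA3.1 served as reference. N = 2−4, triplicates, mean ± SEM.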

[7] = Modulation of P-gp (unknown origin) transfected in human MDA435/LCC6MDR cells assessed as reversible of paclitaxel resistance measured as IC50 for paclitaxel at 1 uM after 5 days by CellTiter 96 Aqueous assay
[8] = Drug uptake in human LCC-6 cells at 20 uM after 150 mins by spectrofluorometry relative to P-gp expressing cells; assay type: ADME, cell-based; conditions: lcc-6, 2.5 h
Method in brief: (§1)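 LCC6 or LCC6MDR cells (3 × 10⁶) incubated with 20 or 200 μM compound or DOX, 37 °C, 150 min. Compound: pellet extracted with methanol, supernatant by reversed-phase C18 HPLC, methanol eluent, 1 mL/min, UV detection at 308 or 270 nm. DOX: lysis buffer, fluorescence by spectrofluorometer. N = 2–3, mean ± SEM.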

[9] = Drug uptake in human LCC-6 cells at 20 uM after 150 mins by spectrofluorometry; assay type: ADME, cell-based; conditions: lcc-6, 2.5 h; method in brief: as §1
[10] = P-gp (unknown origin)- mediated durg uptake in human MDA435/LCC6MDR cells at 20 uM after 150 mins by spectrofluorometry relative to control; assay type: ADME, cell-based; conditions: 2.5 h; method in brief: as §1
[11] = Drug uptake in human LCC-6 cells at 200 uM after 150 mins by spectrofluorometry; assay type: ADME, cell-based; conditions: lcc-6, 2.5 h; method in brief: as §1
[12] = P-gp (unknown origin)- mediated durg uptake in human MDA435/LCC6MDR cells at 200 uM after 150 mins by spectrofluorometry relative to control; assay type: ADME, cell-based; conditions: 2.5 h, in the assay text read “by HPLC” for “by spectrofluorometry”; method in brief: as §1
[13] = biological target: T1, ATP-dependent translocase ABCB1; assay: Modulation of P-gp (unknown origin) transfected in human MDA435/LCC6MDR cells assessed as reversible of paclitaxel resistance measured as IC50 for paclitaxel at 10 uM after 5 days by CellTiter 96 Aqueous assay relative to PTX alone treated cell; assay type: cell-based; conditions: 120 h
Method in brief: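 They were held 5 days at 37 °C and viability read by CellTiter 96 AQueous (MTS). […] RF = IC50 of PTX without modulator / IC50 with modulator.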

[14] = biological target: T1, ATP-dependent translocase ABCB1; assay: Modulation of P-gp (unknown origin) transfected in human MDA435/LCC6MDR cells assessed as induction of intracellular doxorubicin accumulation at 2 uM after 150 mins by spectrofluorometric analysis relative to control; assay type: cell-based; conditions: 2.5 h
Method in brief: (§2)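 LCC6 or LCC6MDR cells (1 × 10⁶) incubated with 20 μM DOX plus 2 μM modulator, 150 min at 37 °C; 0.2% DMSO as negative control; cells washed in cold PBS, lysed in 0.75 M HCl/0.2% Triton X-100 in isopropanol; supernatant DOX fluorescence read by spectrofluorometry.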

Homo sapiens [15] = species on record: Homo sapiens; assay: Modulation of P-gp (unknown origin) transfected in human MDA435/LCC6MDR cells assessed as restoration of intracellular doxorubicin accumulation after 150 mins by spectrofluorometric analysis relative to parental cells; assay type: cell-based; method in brief: as §2
Homo sapiens [16] = species on record: Homo sapiens; assay: Modulation of P-gp (unknown origin) transfected in human MDA435/LCC6MDR cells assessed as restoration of intracellular doxorubicin accumulation at 3 uM after 150 mins by spectrofluorometric analysis relative to parental cells; assay type: cell-based
Method in brief: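 LCC6MDR cells with 20 μM DOX and modulator at 0, 0.05, 0.1, 0.5, 1, 3 or 8 μM; cells lysed and intracellular DOX measured by spectrofluorometry. N = 2–5 independent experiments, mean ± SEM.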

LCC-6 [17] = assay: Effect on doxorubicin efflux in human LCC-6 cells measured at 1.5 uM after 30 to 150 mins by spectrofluorometry relative to control; assay type: functional, cell-based
Method in brief: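 Efflux: LCC6 or LCC6MDR cells preloaded with 20 μM DOX 1 h at 37 °C, washed in PBS, resuspended in DMEM ± 1.5 μM modulator; samples at 0, 30, 60, 90, 120, 150 min chilled on ice; intracellular DOX by spectrofluorometry. DMSO control; N = 3–4, mean ± SEM.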

LCC-6 [18] = assay: Effect on doxorubicin influx in human LCC-6 cells measured at 1.5 uM after 30 to 150 mins by spectrofluorometry relative to control; assay type: functional, cell-based
LCC6MDR (human) = assay: Inhibition of P-gp-mediated doxorubicin efflux in human LCC6MDR cells measured at 1.5 uM after 30 to 150 mins by spectrofluorometry relative to control

Row | Compound | pIC50 [1] | pIC50 [2] | pIC50 (L929) | Ratio [3] | Ratio IC50/EC50 [4] | Ratio [5] | Ratio [6] | IC50 [7] [µM] | also measured
1 | COc1cc(OC)c2c(c1)O[C@H](c1cc(OC)c(OC)c(OC)c1)[C@@H](OC(=O)c1ccc(F)c(NC(=O)c3ccc(OC)c(OC)c3)c1)C2 | < 4.00 | < 4.00 | < 4.00 | 31.4 | >585 | 2.6 | 10.4 | 0.0046 | 
2 | COc1cccc2c1C(=O)c1c(O)c3c(c(O)c1C2=O)C[C@@](O)(C(=O)CO)C[C@@H]3O[C@H]1C[C@H](N)[C@H](O)[C@H](C)O1 [DOXORUBICIN] |  |  |  |  |  |  |  |  | Drug uptake [8]: Active
3 | COc1cc(OC)c2c(c1)O[C@H](c1cc(OC)c(OC)c(OC)c1)[C@@H](OC(=O)c1ccc(F)c(NC(=O)/C=C/c3ccc(OC)c(OC)c3)c1)C2 | < 4.00 | < 4.00 | < 4.00 | 21.9 | >357 |  |  |  | 
4 | COc1cc(OC)c2c(c1)O[C@H](c1cc(OC)c(OC)c(OC)c1)[C@@H](OC(=O)c1ccc(F)c(NC(=O)c3cc(OC)c(OC)c(OC)c3)c1)C2 | < 4.00 | < 4.00 | < 4.00 | 53.6 | >714 | 2.6 | 12.3 | 0.0027 | Drug uptake [9]: Active; Drug uptake [10]: Not Active; Drug uptake [11]: Active; Drug uptake [12]: Not Active
5 | O=C(O[C@@H]1Cc2c(O)cc(O)cc2O[C@@H]1c1cc(O)c(O)c(O)c1)c1cc(O)c(O)c(O)c1 [EPIGALOCATECHIN GALLATE] | 4.16 | 4.25 | 4.08 | 1.2 |  |  |  |  | Ratio [13]: 1.2
6 | COc1cc(OC)c2c(c1)O[C@H](c1cc(OC)c(OC)c(OC)c1)[C@@H](OC(=O)c1ccc(F)c(NC(=O)/C=C/c3cc(OC)c(OC)c(OC)c3)c1)C2 | < 4.00 | < 4.00 | < 4.00 | 34.4 | >444 |  |  | 0.0042 | 
7 | COc1cc(OC)c2c(c1)O[C@H](c1cc(OC)c(OC)c(OC)c1)[C@H](OC(=O)/C=C/c1cc(OC)c(OC)c(OC)c1)C2 | < 4.00 | < 4.00 | < 4.00 |  |  |  |  |  | fold change (FC) [14]: 2.7; Activity (Homo sapiens [15]): Dose-dependent effect; Activity (Homo sapiens [16]): Active; Activity (LCC-6 [17]): inactive; Activity (LCC-6 [18]): inactive; Drug uptake [9]: Active; Drug uptake [10]: Not Active; Drug uptake [11]: Active; Drug uptake [12]: Not Active; inhibition (LCC6MDR (human)): Active
8 | COc1cc(OC)c2c(c1)O[C@H](c1cc(OC)c(OC)c(OC)c1)[C@H](OC(=O)/C=C/c1ccc(OC)c(OC)c1)C2 | < 4.00 | < 4.00 | < 4.00 | 16.6 | >638 |  |  |  | 
9 | COc1ccc(CCN(C)CCCC(C#N)(c2ccc(OC)c(OC)c2)C(C)C)cc1OC (configuration not stated) |  |  |  |  |  |  |  |  | Activity (Homo sapiens [15]): Dose-dependent effect; Activity (Homo sapiens [16]): Active
10 | COc1cc(OC)c2c(c1)O[C@H](c1cc(OC)c(OC)c(OC)c1)[C@H](OC(=O)c1ccc(F)c(NC(=O)c3ccc(OC)c(OC)c3)c1)C2 | < 4.00 | < 4.00 | < 4.00 | 48.2 | >698 | 0.8 | 2.7 |  | fold change (FC) [14]: 2.5; Activity (Homo sapiens [15]): Dose-dependent effect
11 | COc1cc(OC)c2c(c1)O[C@H](c1cc(OC)c(OC)c(OC)c1)[C@H](O)C2 | < 4.00 | < 4.12 | < 4.00 | 0.9 |  |  |  | 0.1552 | 
12 | COc1cc(OC)c2c(c1)O[C@H](c1cc(OC)c(OC)c(OC)c1)[C@@H](OC(=O)/C=C/c1ccc(OC)c(OC)c1)C2 | < 4.00 | < 4.00 | < 4.00 | 12.3 |  |  |  | 0.0118 | 
13 | COc1cc(OC)c2c(c1)O[C@H](c1cc(OC)c(OC)c(OC)c1)[C@H](OC(=O)c1ccc(F)c(NC(=O)c3cc(OC)c(OC)c(OC)c3)c1)C2 | < 4.00 | < 4.00 | < 4.00 | 43.8 | >467 | 0.9 | 2.3 |  | fold change (FC) [14]: 2.7; Activity (Homo sapiens [16]): Active; Activity (LCC-6 [17]): inactive; inhibition (LCC6MDR (human)): Active
